{"data": "Measured values gathered from unrelated publications", "target": "Angiopoietin-1 receptor (TEK, Homo sapiens, UniProt Q02763)", "note": "Each line is one published result; the experiments were not run side by side."}
{"SMILES": "Nc1ncc2c(n1)-c1c([nH]c3ccc(C#CC4CC4)cc13)CCCC2", "test": "binding, competition with immobilised ligand", "setting": "1 µM", "remaining binding": "100%"}
{"SMILES": "N#Cc1ccccc1CSc1nnc2c(n1)[nH]c1ccccc12", "test": "binding, competition with immobilised ligand", "setting": "10 µM", "remaining binding": "100%"}
{"SMILES": "Cc1cnc(Nc2ccc(C(=O)N3CCC(N4CCCC4)CC3)cc2)nc1-c1cc2ccccc2s1", "test": "binding, competition with immobilised ligand", "setting": "1 µM", "remaining binding": "11%"}
{"SMILES": "CCCOc1ccc([C@@H]2[C@@H](C(=O)O)[C@H](c3ccc4c(c3)OCO4)CN2CC(=O)Nc2c(CC)cccc2CC)cc1", "test": "cell-free assay, competition with immobilised ligand", "setting": "1 µM", "remaining binding": "86%"}
{"SMILES": "COc1cnc(Nc2cccc(S(N)(=O)=O)c2)nc1N1CCN(c2ccccc2)C(=O)C1", "test": "binding, competition with immobilised ligand", "setting": "1 µM", "remaining binding": "100%"}
{"SMILES": "CN(C)c1ncc(F)c(-c2cnn3ncccc23)n1", "test": "binding", "setting": "1 µM", "remaining binding": "100%"}
{"SMILES": "CC(C)(C)c1ccc(-c2nc(CBr)nn2-c2cccc(O)c2)cc1", "test": "cell-free assay, competition with immobilised ligand", "setting": "10 µM", "remaining binding": "99%"}
{"SMILES": "O=C(c1ccc(Nc2ncc(Cl)c(-c3ccc(Cl)s3)n2)cc1)N1CCC(N2CCCC2)CC1", "test": "binding, competition with immobilised ligand", "setting": "1 µM", "remaining binding": "23%"}
{"SMILES": "CNC(=O)c1ccc(Nc2ncc(C(F)(F)F)c(NCc3nccnc3N(C)S(C)(=O)=O)n2)cc1", "test": "cell-free assay, competition with immobilised ligand", "setting": "0.1 µM", "remaining binding": "69%"}
{"SMILES": "C[C@@H]1CCN(c2nccc(-c3cnn4ncccc34)n2)C1", "test": "binding", "setting": "1 µM", "remaining binding": "77%"}
{"SMILES": "CC(=O)C1=C(C)N(c2cccc(C(F)(F)F)c2)C(=O)N[C@@H]1c1ccc(C#N)nc1", "test": "cell-free assay, competition with immobilised ligand", "setting": "1 µM", "remaining binding": "100%"}
{"SMILES": "CN(CCCC(F)(F)F)c1nccc(-c2cnn3ncccc23)n1", "test": "binding", "setting": "1 µM", "remaining binding": "100%"}
{"SMILES": "C[C@H](NC(=O)c1cnc2n1[C@](C)(Cc1ccc(C#N)cc1)C(=O)N2c1cc(Cl)c(F)c(Cl)c1)C(=O)NC1(c2ccccn2)CC1", "test": "cell-free assay, competition with immobilised ligand", "setting": "1 µM", "remaining binding": "91%"}
{"SMILES": "COc1ccnn2ncc(-c3ccnc(N(C)C)n3)c12", "test": "binding", "setting": "1 µM", "remaining binding": "100%"}
{"SMILES": "COc1cc(-c2cn(C3CCc4ccccc4N(CC(F)(F)F)C3=O)nn2)ccc1-n1ccc(C)n1 (stereo not shown)", "test": "cell-free assay, competition with immobilised ligand", "setting": "1 µM", "remaining binding": "81%"}
{"SMILES": "FC(F)(F)Oc1cccc(-c2cnc3ccc(-c4ccncc4)nn23)c1", "test": "cell-free assay, competition with immobilised ligand", "setting": "5 µM", "remaining binding": "76%"}
